Laboratory results from ChEMBL document CHEMBL4177525, “Synthesis and evaluation of frentizole-based indolyl thiourea analogues as MAO/ABAD inhibitors for Alzheimer's disease treatment” (Bioorg Med Chem, 2017).
Active and inactive are the calls of the source. The rule behind the calls is not given here.

How the values were obtained:
[1] = molecular target: T1, Amyloid beta-binding alcohol dehydrogenase (Homo sapiens, UniProt Q2L8D9); assay: Inhibition of ABAD (unknown origin) by spectrophotometric assay
[2] = molecular target: Peroxidase (Raphanus sativus, UniProt K7N5L9); assay: Inhibition of horse radish peroxidase assessed as residual activity by amplex red dye based fluorescence assay
How it was run: (§1)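 HRP (0.02 U/mL) given H2O2 20 µM directly as substrate plus Ampliflu Red 20 µM in 50 mM potassium phosphate pH 7.4. Compound at 50 or 5 µM, 1% DMSO; controls DMSO only. Resorufin fluorescence read at ex 535/em 595 nm, 30°C, as remaining HRP activity.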

[3] = molecular target: T2, peroxidase (horseradish peroxidase) (Raphanus sativus, UniProt K7N5L9); assay: Inhibition of horse radish peroxidase assessed as residual activity at 50 uM by amplex red dye based fluorescence assay; conditions: horseradish peroxidase (isolated enzyme), probe Amplex Red, read-out: Activity
How it was run: as §1

[4] = molecular target: T3, Amine oxidase [flavin-containing] B (Homo sapiens, UniProt P27338); assay: Inhibition of human membrane bound MAO-B expressed in insect cell membranes assessed as reduction in conversion of kynuramine to 4-hydroxyquinoline by spectrophotometric assay; conditions: read-out: IC50
T3 sequence (P27338 whole entry): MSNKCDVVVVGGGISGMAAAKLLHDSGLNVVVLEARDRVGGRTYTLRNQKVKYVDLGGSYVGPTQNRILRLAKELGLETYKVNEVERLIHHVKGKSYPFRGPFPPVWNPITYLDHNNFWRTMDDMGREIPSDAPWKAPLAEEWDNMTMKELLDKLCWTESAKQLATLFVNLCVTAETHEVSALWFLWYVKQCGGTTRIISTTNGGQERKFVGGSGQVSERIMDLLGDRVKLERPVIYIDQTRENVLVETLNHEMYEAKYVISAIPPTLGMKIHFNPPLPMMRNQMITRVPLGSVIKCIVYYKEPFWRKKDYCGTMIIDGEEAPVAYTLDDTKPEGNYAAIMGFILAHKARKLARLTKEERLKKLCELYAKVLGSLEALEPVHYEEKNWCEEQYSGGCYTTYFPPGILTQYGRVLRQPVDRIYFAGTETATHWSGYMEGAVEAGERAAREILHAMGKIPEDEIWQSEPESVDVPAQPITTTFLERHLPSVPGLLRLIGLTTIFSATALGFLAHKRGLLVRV
How it was run: (§2)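 Human MAO-A or MAO-B expressed in insect cell membranes, diluted 1/4000 (A) or 1/2000 (B). Kynuramine at 2×KM: 60 µM for MAO-A, 30 µM for MAO-B. Assay in 50 mM potassium phosphate pH 7.5, 30°C, 1% DMSO, absorbance at 314 nm. Inhibitor varied over 4 orders of magnitude, up to 100 µM. Linear rates from 8-10 assays fitted by 3-parameter regression with bottom fixed at zero; IC50 ± SE of estimate.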

[5] = Quenching activity of the compound assessed as reduction in resorufin fluorescence; type: functional
How it was run: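 Resorufin at 1 µM and 10 µM measured for fluorescence in the presence of compound at 50 µM.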

[6] = molecular target: T4, Amine oxidase [flavin-containing] A (Homo sapiens, UniProt P21397); assay: Inhibition of human membrane bound MAO-A expressed in insect cell membranes assessed as reduction in conversion of kynuramine to 4-hydroxyquinoline by spectrophotometric assay; conditions: read-out: IC50
T4 sequence (P21397 whole entry): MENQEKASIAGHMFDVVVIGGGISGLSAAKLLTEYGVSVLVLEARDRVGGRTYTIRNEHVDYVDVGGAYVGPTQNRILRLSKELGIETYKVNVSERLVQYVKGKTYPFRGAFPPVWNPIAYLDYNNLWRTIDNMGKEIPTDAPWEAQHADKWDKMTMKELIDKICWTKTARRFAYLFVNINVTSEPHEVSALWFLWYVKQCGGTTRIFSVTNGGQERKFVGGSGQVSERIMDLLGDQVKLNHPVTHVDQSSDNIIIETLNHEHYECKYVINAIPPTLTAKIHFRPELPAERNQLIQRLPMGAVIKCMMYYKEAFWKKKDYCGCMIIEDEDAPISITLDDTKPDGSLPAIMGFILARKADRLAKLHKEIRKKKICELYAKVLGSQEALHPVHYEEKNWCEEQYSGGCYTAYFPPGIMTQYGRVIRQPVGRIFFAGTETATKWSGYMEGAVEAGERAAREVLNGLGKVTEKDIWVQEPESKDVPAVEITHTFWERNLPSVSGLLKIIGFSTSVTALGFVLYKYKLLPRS
How it was run: as §2

[7] = Lipophilicity of the compound assessed as capacity factor at pH 3.5 by HPLC analysis; type: physicochemical; conditions: buffer
How it was run: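 Capacity factor k from gradient HPLC on reversed-phase C18 in acid polar organic mode, pH ~3.5.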

[8] = molecular target: T1, Amyloid beta-binding alcohol dehydrogenase; assay: Inhibition of ABAD (unknown origin) assessed as residual activity at 100 uM using acetoacetyl-CoA in presence of NADH by spectrophotometric assay relative to control
How it was run: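 Recombinant ABAD at 0.5 µg/mL with NADH 250 µM and acetoacetyl-CoA 120 µM; compound at 100 µM in 1% DMSO, controls with matching DMSO. Buffer 10 mM HEPES, 0.5% gelatin, pH 7.4 at 37°C. NADH consumption read as falling absorbance at 340 nm; reported as % remaining activity ± SEM from two biological repeats, each with three technical repeats.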

[9] = molecular target: T2, peroxidase (horseradish peroxidase); assay: Inhibition of horse radish peroxidase assessed as residual activity at 5 uM by amplex red dye based fluorescence assay; conditions: horseradish peroxidase (isolated enzyme), probe Amplex Red, read-out: Activity
How it was run: as §1

[10] = Solubility of the compound at 100 uM; type: physicochemical
How it was run: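 Compounds checked for solubility in assay buffer at 100 µM.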

[11] = Cytotoxicity against CHOK1 cells assessed as reduction in cell viability after 24 hrs by MTT assay; type: cell-based, Cricetulus griseus; conditions: chinese hamster, CHO-K1 cells; read-out: LC50
How it was run: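 CHO-K1 cells grown as ECACC recommends, seeded 8000 per well; compounds from DMSO stocks diluted in F-12 with 10% FBS and 1% pen/strep (final DMSO at most 0.5%), exposed 24 h. Medium then replaced with 10 µM MTT for about 3 h, formazan dissolved in DMSO, absorbance read at 570 nm (650 nm reference). LC50 from control-subtracted triplicates by four-parameter regression; mean ± SEM of 3 independent runs.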

[12] = molecular target: T4, Amine oxidase [flavin-containing] A; assay: Inhibition of human purified MAO-A expressed in insect cell membranes assessed as reduction in conversion of kynuramine to 4-hydroxyquinoline by spectrophotometric assay; conditions: read-out: IC50

T2 sequence (K7N5L9 whole entry): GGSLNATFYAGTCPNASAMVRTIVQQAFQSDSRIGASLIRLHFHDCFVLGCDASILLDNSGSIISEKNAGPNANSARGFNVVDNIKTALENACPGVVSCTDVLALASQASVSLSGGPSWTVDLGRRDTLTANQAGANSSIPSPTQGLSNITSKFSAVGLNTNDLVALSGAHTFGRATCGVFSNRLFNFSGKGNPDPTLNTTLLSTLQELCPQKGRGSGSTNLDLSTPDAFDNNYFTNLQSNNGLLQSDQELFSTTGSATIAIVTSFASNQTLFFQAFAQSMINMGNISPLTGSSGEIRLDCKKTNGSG
Chain of Peroxidase (K7N5L9 whole entry): as above

O=C(C(c1ccccc1)n1cnc2[nH]ncc2c1=S)N1CCCCCC1 (configuration not stated)
IC50 [1]: 0.092 µM

Oc1ccc(NC(=S)Nc2ccc3[nH]ccc3c2)cc1Cl
IC50 [2]: 1.01 µM
activity at 50 µM [3]: 26.4%
IC50 [4]: 8.6 µM
Activity [5]: inactive
IC50 [6]: 58 µM
K [7]: 3.76
Activity [8]: 49.1%
activity at 5 µM [9]: 39.9%
solubility [10]: Soluble
CC50 at 24 h [11]: 447 µM
IC50 [12]: 58 µM
